Measured values from ChEMBL document CHEMBL1122032, “Dopaminergic activity of substituted 6-chloro-1-phenyl-2,3,4,5-tetrahydro-1H-3-benzazepines” (J Med Chem, 1982).
Calls of active or inactive are those of the source. The calls are words filed in the database; no cut-off is given here.

Tests used:
Rattus norvegicus [1] = species: Rattus norvegicus; assay: Adenylase cyclase activity in rat striatal membranes at the concentration of 10e-6; assay type: functional; details: Striatum, Membrane
Canis familiaris [2] = species: Canis familiaris; assay: Renal blood flow was measured in dogs; I=Inactive; assay type: functional, organism-based; details: Canis lupus familiaris; Kidney
Canis familiaris [3] = species: Canis familiaris; assay: Renal vascular resistance was calculated as the ratio of the mean arterial blood pressure / mean renal blood flow; I=Inactive; assay type: functional, organism-based; details: Canis lupus familiaris
Rattus norvegicus [4] = species: Rattus norvegicus; assay: Adenylase cyclase activity in rat striatal membranes at the concentration of 10e-5; assay type: functional; details: Striatum, Membrane
Rattus norvegicus [5] = assay: Central dopaminergic activity for minimum concentration which produced 500 rotations(ip) in 2 h; assay type: functional
Outline: (§1)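 Rats with substantia nigra lesions scored for contralateral rotation after intraperitoneal dosing (routine), oral dosing for selected compounds, or intracaudal administration for intrinsic activity. RD500 and RD1000 are the minimum doses giving 500 and 1000 turns, respectively, in 2 h.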

Rattus norvegicus [6] = assay: Central dopaminergic activity against contralateral rotation(1000) in lesioned rats(po) in 2 h; assay type: functional
Outline: (§2)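 Oral dosing in rats with substantia nigra lesions, scoring contralateral rotations. RD1000 is the minimum dose producing 1000 turns in 2 h.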

Canis familiaris [7] = species: Canis familiaris; assay: Renal blood flow was measured in dogs; Highly significant activity; assay type: functional, organism-based; details: Canis lupus familiaris; Kidney
[8] = Selectivity ratio of compound as ratio of ED15 relative to mean arterial blood pressure(MABP) ED20; assay type: functional
Outline: (§3)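 Secondary renal screen in anesthetized dogs: cumulative dose-response by infusing drug at progressively increasing rates, 5 min per dose level. RVR ED15 is the average minimum cumulative dose lowering RVR by 15%; maximum effect is the average maximum % fall in RVR. Selectivity ratios are separations between RVR ED15 and doses giving 30% change in iliac vascular resistance, 20% in MABP, 20% in HR.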

Canis familiaris [9] = assay: Compound was evaluated for determining renal vascular resistance(iv) in dogs; assay type: functional, Canis lupus familiaris; outline: as §3
[10] = Selectivity ratio of compound as ED15 relative to heart rate(HR) ED20; assay type: functional; outline: as §3
[11] = Selectivity ratio of Compound as ratio of ED15 relative to iliac vascular resistance(IVR) ED30; assay type: functional; outline: as §3
Canis familiaris [12] = species: Canis familiaris; assay: Renal vascular resistance was calculated as the ratio of the mean arterial blood pressure / mean renal blood flow; Highly significant activity; assay type: functional, organism-based; details: Canis lupus familiaris
Canis familiaris [13] = species: Canis familiaris; assay: Compound was evaluated for average maximum percent decrease in renal vascular resistance in dogs; assay type: functional, Canis lupus familiaris; outline: as §3
Rattus norvegicus [14] = assay: Central dopaminergic activity for minimum concentration which produced 500 rotations at the dose of 10 mg/kg (i.p.) in 2 h; assay type: functional; details: route intraperitoneal; outline: as §1
Rattus norvegicus [15] = assay: Central dopaminergic activity for minimum concentration which produced 500 rotations at the dose of 10 mg/kg (i.p.) in 2 h; I=Inactive; assay type: functional, organism-based; set-up: dose 10 mg/kg; outline: as §1
Rattus norvegicus [16] = species: Rattus norvegicus; assay: Adenylase cyclase activity in rat striatal membranes at the concentration of 10e-7; assay type: functional; details: Striatum, Membrane
Rattus norvegicus [17] = species: Rattus norvegicus; assay: Adenylase cyclase activity in rat striatal membranes; assay type: functional, organism-based, Membrane; details: Striatum
Canis familiaris [18] = species: Canis familiaris; assay: Renal blood flow was measured in dogs; Significant activity; assay type: functional, organism-based; details: Canis lupus familiaris; Kidney
Canis familiaris [19] = species: Canis familiaris; assay: Renal vascular resistance was calculated as the ratio of the mean arterial blood pressure / mean renal blood flow; Significant activity; assay type: functional, organism-based; details: Canis lupus familiaris
Rattus norvegicus [20] = assay: Central dopaminergic activity against contralateral rotation(1000) in lesioned rats at the dose of 10 mg/kg (p.o.) in 2 h; assay type: functional; details: route oral; outline: as §2

| Structure (SMILES) | DA response (Rattus norvegicus [1]) | RVR (Canis familiaris [3]) | DA response (Rattus norvegicus [4]) | RD500 (Rattus norvegicus [5]) | RBF (Canis familiaris [7]) | Ratio [8] | RVR ED15 (Canis familiaris [9]) | Ratio [10] | Ratio [11] | RVR (Canis familiaris [12]) | Decrease RVR (Canis familiaris [13]) | further results |
| --- | --- | --- | --- | --- | --- | --- | --- | --- | --- | --- | --- | --- |
| Br.Oc1cc2c(c(Cl)c1O)CCNCC2c1ccc(Cl)cc1 (stereo not drawn) | 52% | inactive | 68% | 3.4 mg/kg | – | – | – | – | – | – | – | RBF (Canis familiaris [2]): inactive |
| Br.Cc1cccc(C2CN(C)CCc3c2cc(O)c(O)c3Cl)c1 (stereo not drawn) | 15% | inactive | 14% | 0.041 mg/kg | – | – | – | – | – | – | – | RD1000 (Rattus norvegicus [6]): 2 mg/kg; RBF (Canis familiaris [2]): inactive |
| NCCc1ccc(O)c(O)c1 [DOPAMINE] | – | – | – | – | Active | 113 | 0.0027 mg/kg | 141 | 56 | Active | 36% | – |
| Br.Cc1ccccc1C1CNCCc2c1cc(O)c(O)c2Cl (stereo not drawn) | 30% | inactive | 55% | – | – | – | – | – | – | – | – | RBF (Canis familiaris [2]): inactive; Contralateral turns in 2 h (Rattus norvegicus [14]): 663 turns/2 h |
| CC(=O)Oc1cc2c(c(Cl)c1OC(C)=O)CCN(C)CC2c1ccccc1.Cl (stereo not drawn) | – | inactive | – | 0.025 mg/kg | – | – | – | – | – | – | – | RD1000 (Rattus norvegicus [6]): 2.2 mg/kg; RBF (Canis familiaris [2]): inactive |
| COc1ccc(CN2CCc3c(cc(O)c(O)c3Cl)C(c3ccccc3)C2)cc1 (stereo not drawn) | – | – | – | – | Highly significant activity | – | – | – | – | Significant activity | – | RD500 (Rattus norvegicus [15]): inactive |
| Br.Oc1ccc(C2CNCCc3c2cc(O)c(O)c3Cl)cc1Br (stereo not drawn) | – | – | – | – | – | >2995 | 0.002 mg/kg | >2995 | 15 | – | 26% | – |
| Br.CCCCN1CCc2c(cc(O)c(O)c2Cl)C(c2ccccc2)C1 (stereo not drawn) | 85% | inactive | 90% | – | – | – | – | – | – | – | – | RBF (Canis familiaris [2]): inactive; Contralateral turns in 2 h (Rattus norvegicus [14]): 611 turns/2 h |
| Br.Oc1cc(C2CNCCc3c2cc(O)c(O)c3Cl)ccc1Cl (stereo not drawn) | – | – | – | – | Highly significant activity | >249 | 0.061 mg/kg | >249 | > 249 | Significant activity | 25% | RD500 (Rattus norvegicus [15]): inactive |
| Br.C=CCN1CCc2c(cc(O)c(O)c2Cl)C(c2cccc(C)c2)C1 (stereo not drawn) | – | – | 96% | 0.04 mg/kg | Highly significant activity | – | – | – | – | Significant activity | – | RD1000 (Rattus norvegicus [6]): 3 mg/kg; DA response (Rattus norvegicus [16]): 86% |
| Br.Cc1cccc(C2CNCCc3c2cc(O)c(O)c3Cl)c1 (stereo not drawn) | – | – | 94% | 0.47 mg/kg | Highly significant activity | >6072 | 0.015 mg/kg | 7 | 1 | Significant activity | 56% | DA response (Rattus norvegicus [16]): 76% |
| Br.Oc1cccc(C2CNCCc3c2cc(O)c(O)c3Cl)c1 (stereo not drawn) | – | – | – | – | – | >6072 | 0.00035 mg/kg | 1029 | 34 | – | 49% | EC50 (Rattus norvegicus [17]): 45 nM; RBF (Canis familiaris [18]): Significant activity; RD500 (Rattus norvegicus [15]): inactive; RVR (Canis familiaris [19]): Significant activity |
| Br.CN1CCc2c(cc(O)c(O)c2Cl)C(c2cccc(Cl)c2)C1 (stereo not drawn) | 22% | inactive | 13% | 0.03 mg/kg | – | – | – | – | – | – | – | RD1000 (Rattus norvegicus [6]): 3.2 mg/kg; RBF (Canis familiaris [2]): inactive |
| Br.CCN1CCc2c(cc(O)c(O)c2Cl)C(c2ccccc2)C1 (stereo not drawn) | 48% | – | 55% | 0.015 mg/kg | Highly significant activity | 18 | 0.045 mg/kg | >6072 | 0.1 | Significant activity | 16% | RD1000 (Rattus norvegicus [6]): 4.9 mg/kg |
| Br.C=CCN1CCc2c(cc(O)c(O)c2Cl)C(c2ccccc2)C1 (stereo not drawn) | – | – | – | 0.03 mg/kg | Active | – | – | – | – | Active | – | – |
| Br.Oc1ccc(C2CNCCc3c2cc(O)c(O)c3Cl)cc1Cl (stereo not drawn) | – | inactive | – | – | – | -3 | 0.099 mg/kg | 0 | -1 | – | 56% | RBF (Canis familiaris [18]): Significant activity; RD500 (Rattus norvegicus [15]): inactive |
| Br.Oc1cc2c(c(Cl)c1O)CCNCC2c1cc(Cl)c(O)c(Cl)c1 (stereo not drawn) | – | – | – | – | – | >37 | 0.165 mg/kg | >37 | > 37 | – | 18% | RBF (Canis familiaris [18]): Significant activity; RD500 (Rattus norvegicus [15]): inactive; RVR (Canis familiaris [19]): Significant activity |
| Cl.Oc1cc2c(c(Cl)c1O)CCN(Cc1ccco1)CC2c1ccccc1 (stereo not drawn) | 41% | – | 82% | – | Highly significant activity | >6072 | 0.2 mg/kg | >6072 | > 6070 | Significant activity | 26% | Contralateral turns in 2 h (Rattus norvegicus [14]): 611 turns/2 h |
| CC(=O)Oc1cc2c(c(Cl)c1OC(C)=O)CCNCC2c1ccccc1 (stereo not drawn) | – | – | – | – | Highly significant activity | – | – | – | – | Significant activity | – | – |
| Br.OCCN1CCc2c(cc(O)c(O)c2Cl)C(c2ccccc2)C1 (stereo not drawn) | – | inactive | – | – | – | >6072 | 0.0045 mg/kg | >6072 | 929 | – | 42% | Contralateral turns in 2 h (Rattus norvegicus [14]): 1310 turns/2 h; RBF (Canis familiaris [18]): Significant activity |
| Br.Oc1cc2c(c(Cl)c1O)CCNCC2c1cccc(Cl)c1 (stereo not drawn) | 82% | inactive | 90% | 0.3 mg/kg | Highly significant activity | – | – | – | – | – | – | RD1000 (Rattus norvegicus [20]): 602 turns/2 h |
| Br.C=CCN1CCc2c(cc(O)c(O)c2Cl)C(c2ccc(Cl)c(O)c2)C1 (stereo not drawn) | – | – | – | – | Highly significant activity | >319 | 0.019 mg/kg | >319 | – | – | 39% | RD500 (Rattus norvegicus [15]): inactive; RVR (Canis familiaris [19]): Significant activity |
| Br.Cc1ccc(C2CNCCc3c2cc(O)c(O)c3Cl)cc1 (stereo not drawn) | 23% | inactive | 42% | – | – | – | – | – | – | – | – | RBF (Canis familiaris [2]): inactive; Contralateral turns in 2 h (Rattus norvegicus [14]): 420 turns/2 h |
| Cl.Oc1cc2c(c(Cl)c1O)CCN(Cc1cccs1)CC2c1ccccc1 (stereo not drawn) | 51% | – | 64% | 0.063 mg/kg | – | – | – | – | – | – | – | RD1000 (Rattus norvegicus [6]): 5.8 mg/kg; RBF (Canis familiaris [18]): Significant activity; RVR (Canis familiaris [19]): Significant activity |
